Measured values as given in publication PMC2992437 (ACS chemical neuroscience, 2010).
Read-outs that look alike come from different tables or passages of the source.

What was measured:
[1] = tested on: NPS induced hyperlocomotion; settings: cited from earlier work
NPSR [2] = biological target: T1, NPSR (Homo sapiens, UniProt Q6W5P4); assay: Intracellular calcium assay; assay type: cell-based
T1 sequence (Q6W5P4 1-371): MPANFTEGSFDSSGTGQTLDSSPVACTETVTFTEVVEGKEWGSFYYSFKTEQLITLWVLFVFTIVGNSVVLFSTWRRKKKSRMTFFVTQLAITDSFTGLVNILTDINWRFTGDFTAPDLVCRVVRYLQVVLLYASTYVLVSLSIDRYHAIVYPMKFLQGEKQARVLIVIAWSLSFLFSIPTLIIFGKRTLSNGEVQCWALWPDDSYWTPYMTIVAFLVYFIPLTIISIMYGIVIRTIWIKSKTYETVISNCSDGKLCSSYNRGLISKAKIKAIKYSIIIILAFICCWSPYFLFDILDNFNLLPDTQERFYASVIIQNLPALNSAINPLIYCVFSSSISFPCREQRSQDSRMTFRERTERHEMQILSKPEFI

NPSR [3] = biological target: T1, NPSR; assay: Radioligand binding assay, displacement of [125I]Y10-NPS on CHO-NPSR cells
How it was run: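 Whole CHO-NPSR cells at about 95% confluence were washed with PBS. They were then incubated for 90 min at room temperature in DMEM with 0.1% BSA, 0.15 nM [125I]Y10-NPS and increasing concentrations of unlabeled human NPS or test compound. Nonspecific binding was taken with 1 μM NPS. Cells were washed in ice-cold PBS, lysed in 1 N NaOH and gamma-counted. Experiments were run in duplicate.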

NPSR [4] = biological target: T1, NPSR; assay: cAMP assay; assay type: cell-based; settings: Table 5

Which “effect on NPS induced hyperlocomotion” value ([1]; initial pharmacological results) does the source give for CCC(C)(CCN1CCOCC1)N(Cc1cc2ccccc2n(C)c1=O)C(=O)C1CCCCC1 (centres unmarked) [Compound 2, N-(3-methyl-1-morpholinopentan-3-yl)-N-((1-methyl-2-oxo-1,2-dihydroquinolin-3-yl)methyl)cyclohexanecarboxamide] here?
The value was “capacity to reduce the NPS induced hyperlocomotion”.

Which IC50 (NPSR [2]) does the source give for COc1ccc(C2c3c(N)nc(Cc4ccccc4)nc3Oc3ccc4ccccc4c32)cc1OC (centres unmarked) [Compound 10a] here?
The IC50 was greater than 30 µM.

For O=C1OC(c2ccccc2)(c2ccccc2)N2CCN(C(=O)NCc3ccc(F)cc3)CC12 (centres unmarked) [Compound 1, N-(4-fluorobenzyl)-1-oxo-3,3-diphenyltetrahydro-1H-oxazolo[3,4-a]pyrazine-7(3H)-carboxamide], which “effect on NPS induced hyperlocomotion” value ([1]; mice) is on record?
Its value is “partially reduce the NPS induced hyperlocomotion”.

For COc1ccc(C2c3c(ncn(CCN4CCOCC4)c3=N)Oc3ccc4ccccc4c32)cc1OC (centres unmarked) [Compound 3a, 10-(2-morpholinoethyl)-12-(3,4-dimethoxyphenyl)-12H-naphtho[1',2':5,6]pyrano[2,3-d]pyrimidin-11-imine], which Ki (NPSR [3]) is on record?
The Ki was 210 nM.

Which “cAMP activity (in words)” value (NPSR [4]) does the source give for COc1cccc(C2c3c(ncn(-c4ccccc4C#N)c3=N)Oc3ccc4ccccc4c32)c1 (centres unmarked) [Compound 3aa, 10-(2-Cyanophenyl)-12-(3-methoxyphenyl)-12H-naphtho[1',2':5,6]pyrano[2,3-d]pyrimidin-11-imine] here?
Its value is “no cAMP activity”.
